One may read the IC50 as the concentration that inhibits the measured activity by half. A word on the inhibition: it is the share of the control response that was lost under treatment.

Results on ten compounds are retold here after ChEMBL document CHEMBL1770071, “Multitargeted drugs discovery: balancing anti-amyloid and anticholinesterase capacity in a single chemical entity” (Bioorg Med Chem Lett, 2011).

One data set addresses Acetylcholinesterase (Homo sapiens, UniProt P22303). Briefly: Inhibition of human serum AChE.
A further data set deals with Cholinesterase (Homo sapiens, UniProt P06276). The experiment in a line: Inhibition of human serum BuChE. The method, boiled down:
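BuChE purified from human serum; activity read by Ellman's method. IC50 is the inhibitor concentration that cuts enzyme activity by 50%, taken as the mean of two independent measurements each run in duplicate.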

Data set [1] is described as follows: Inhibition of amyloid beta (1-42) aggregation at 10 uM by thioflavin T based fluorometric assay. The essentials:
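Aβ1-42 self-induced aggregation, read by thioflavin T fluorescence, with Aβ1-42 to inhibitor ratio 5/1. Reported as % inhibition. Mean of two independent experiments, each in duplicate. Controls added compound to already-aggregated Aβ after ThT dilution to exclude ThT displacement.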

A short description of data set [2]: Neurotoxicity in human SH-SY5Y cells assessed as decrease in cell viability by MTT assay. In kind it is toxicity, cell-based. The method, boiled down:
(§1)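 SH-SY5Y human neuronal-like cells treated with compound alone for 24 h, with viability read by colorimetric MTT assay. IC50 is the concentration giving 50% inhibition of neuronal viability. Range tested 1–50 µM.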
On the technique in general: Tetrazolium dyes change colour on reduction, which living cells bring about.

The subject of data set [3] is SH-SY5Y. The experiment in a line: Neurotoxicity in human SH-SY5Y cells assessed as cell viability at 0.1 to 1 uM by MTT assay. In kind it is toxicity, cell-based.
In data set [4] the test system is SH-SY5Y. The experiment in a line: Neuroprotective activity in human SH-SY5Y cells assessed as inhibition of amyloid beta(1-42)-induced neurotoxicity at 1 uM incubated for 3 hrs by MTT assay. The class given is functional. Set-up: scale not given: the % may be the effect or the level left. The method, boiled down:
(§2)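 Human neuronal-like SH-SY5Y cells exposed for 3 h to Aβ1–42 pre-aggregated to oligomers, with compound present. Viability read by MTT colorimetric assay. Result expressed as % inhibition of oligomer-induced neurotoxicity, mean ± SD of at least two independent experiments.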

In data set [5] the test system is SH-SY5Y. The experiment in a line: Neuroprotective activity in human SH-SY5Y cells assessed as inhibition of amyloid beta(1-42)-induced neurotoxicity at 10 uM incubated for 3 hrs by MTT assay. In kind it is functional. Set-up: scale not given: the % may be the effect or the level left. The method, boiled down: as §2
The subject of data set [6] is SH-SY5Y. The experiment in a line: Neurotoxicity in human SH-SY5Y cells assessed as decrease in cell viability at 1 to 50 uM by MTT assay. The class given is toxicity, cell-based. The essentials:
as §1

For data set [7], the system named is SH-SY5Y. The experiment in a line: Neurotoxicity in human SH-SY5Y cells assessed as cell viability at 0.1 to 10 uM by MTT assay. The class given is toxicity, cell-based.

Cholinesterase, sequence (P06276 whole entry): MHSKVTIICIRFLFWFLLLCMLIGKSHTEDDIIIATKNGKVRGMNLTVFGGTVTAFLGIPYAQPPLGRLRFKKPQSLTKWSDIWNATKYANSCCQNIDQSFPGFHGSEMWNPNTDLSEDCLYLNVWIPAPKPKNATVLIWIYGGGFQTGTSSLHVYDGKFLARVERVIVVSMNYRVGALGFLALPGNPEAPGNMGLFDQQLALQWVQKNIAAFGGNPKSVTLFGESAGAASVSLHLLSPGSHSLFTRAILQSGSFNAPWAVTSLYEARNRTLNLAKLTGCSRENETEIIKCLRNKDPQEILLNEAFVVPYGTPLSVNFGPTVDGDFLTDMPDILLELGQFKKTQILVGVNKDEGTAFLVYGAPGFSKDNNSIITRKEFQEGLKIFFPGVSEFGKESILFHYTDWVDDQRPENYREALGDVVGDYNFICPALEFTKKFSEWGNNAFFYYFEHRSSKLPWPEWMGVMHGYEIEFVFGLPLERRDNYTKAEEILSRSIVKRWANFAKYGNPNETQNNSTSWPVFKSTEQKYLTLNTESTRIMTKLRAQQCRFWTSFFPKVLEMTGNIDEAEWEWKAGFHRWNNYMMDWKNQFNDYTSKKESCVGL
Acetylcholinesterase, sequence (P22303 whole entry): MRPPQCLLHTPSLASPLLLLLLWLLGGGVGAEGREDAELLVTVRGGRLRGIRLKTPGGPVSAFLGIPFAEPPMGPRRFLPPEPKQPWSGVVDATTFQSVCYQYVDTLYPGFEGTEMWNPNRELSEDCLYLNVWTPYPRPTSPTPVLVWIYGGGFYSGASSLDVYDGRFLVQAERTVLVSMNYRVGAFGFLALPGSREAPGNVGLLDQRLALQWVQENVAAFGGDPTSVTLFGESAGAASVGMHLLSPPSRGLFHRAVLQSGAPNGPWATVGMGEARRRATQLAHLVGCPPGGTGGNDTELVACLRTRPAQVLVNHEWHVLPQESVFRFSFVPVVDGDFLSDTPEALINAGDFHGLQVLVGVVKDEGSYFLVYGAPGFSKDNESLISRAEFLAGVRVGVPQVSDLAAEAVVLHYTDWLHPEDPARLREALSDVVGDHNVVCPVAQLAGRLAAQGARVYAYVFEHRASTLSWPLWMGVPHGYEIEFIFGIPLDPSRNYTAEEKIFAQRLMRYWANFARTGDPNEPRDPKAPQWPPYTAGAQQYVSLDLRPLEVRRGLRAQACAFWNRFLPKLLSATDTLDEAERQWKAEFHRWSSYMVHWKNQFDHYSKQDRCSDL

As for `O=C1C=C(NCCCNCc2cc3ccccc3o2)C(=O)C=C1NCCCNCc1cc2ccccc2o1`, the IC50 came to 21.8 µM on Acetylcholinesterase, 2.6 µM against Cholinesterase and 14.8 µM in [2]. Moreover, the inhibition in data set [1] was 27.2%. In addition, the Activity entry is given as “Non-toxic” in the data set with SH-SY5Y [3] and 25% in the data set on SH-SY5Y [4].
Turning to `CCN(CCCCCCNC1=CC(=O)C(NCCCCCCN(CC)Cc2ccccc2OC)=CC1=O)Cc1ccccc1OC` [MEMOQUIN], the IC50 in data set [2] turned out to be 19.4 µM. Besides, the Activity entry is on record as “Non-toxic” in the data set on SH-SY5Y [3], 70% with SH-SY5Y [4] and 80% in the data set on SH-SY5Y [5].
Turning to `O=C1C=C(NCCCCCCNCc2cc3ccccc3o2)C(=O)C=C1NCCCCCCNCc1cc2ccccc2o1`, the IC50 at Acetylcholinesterase was > 10 µM; at Cholinesterase, 84.2 µM. The same compound had an inhibition in data set [1] of 18.4%.
Take `O=C1C=C(NCCCNCc2nc3ccccc3s2)C(=O)C=C1NCCCNCc1nc2ccccc2s1`: the IC50 at Acetylcholinesterase and against Cholinesterase was > 10 µM each time. The compound also gave an inhibition in data set [1] of 16.2%. Besides, the Activity entry in the data set with SH-SY5Y [6] is “Non-toxic”; in the data set with SH-SY5Y [3], “Non-toxic”; with SH-SY5Y [4], 25%.
On to `COc1cc(CNCCCCCCNC2=CC(=O)C(NCCCCCCNCc3ccc(O)c(OC)c3)=CC2=O)ccc1O`, for which the IC50 was found to be 0.102 µM against Acetylcholinesterase and 1.6 µM on Cholinesterase. Further, the inhibition in [1] worked out at 50.4%.
In the case of `O=C1C=C(NCCCCCCNCc2ccc(-c3nc4ccccc4s3)cc2)C(=O)C=C1NCCCCCCNCc1ccc(-c2nc3ccccc3s2)cc1`, the IC50 stood at 0.305 µM at Acetylcholinesterase and 27.3 µM on Cholinesterase. In [1], the inhibition is 25.7%.
As to `O=C1C=C(NCCCCCCNCc2nc3ccccc3s2)C(=O)C=C1NCCCCCCNCc1nc2ccccc2s1`, the IC50 at Acetylcholinesterase was 22 µM; on Cholinesterase it was > 10 µM. In data set [1], this compound showed an inhibition of 18.5%.
Consider `O=C1C=C(NCCCNCc2ccc(-c3nc4ccccc4s3)cc2)C(=O)C=C1NCCCNCc1ccc(-c2nc3ccccc3s2)cc1`, for which the IC50 at Acetylcholinesterase was determined as 31.4 µM; at Cholinesterase, 35.3 µM. This compound also returned an inhibition in [1] of 41.4%.
Turning to `COc1cc(CNCCCNC2=CC(=O)C(NCCCNCc3ccc(O)c(OC)c3)=CC2=O)ccc1O`, the IC50 on Acetylcholinesterase was determined as 0.198 µM; at Cholinesterase, 8.24 µM. The same compound registered an inhibition in [1] of 22%. Further, the Activity result in the data set with SH-SY5Y [6] is recorded as “Non-toxic”; in the data set on SH-SY5Y [7], “Non-toxic”; with SH-SY5Y [4], 25%.
In [1], `COc1cc(/C=C/C(=O)CC(=O)/C=C/c2ccc(O)c(OC)c2)ccc1O` came in with an inhibition of 34.4%.
